Bioassay records deposited in PubChem BioAssay by Johns Hopkins Ion Channel Center.
This is a sample that favours compounds with a hit; in the whole collection about 3.7% have one here.
Kir21 inh: inhibitors of mouse Kir2.1 inward-rectifier potassium channel. Inward rectifier potassium channel 2 (Mus musculus), P35561. HEK293-Kir2.1, FluxOR thallium flux fluorescence; active compounds read low. B-score at 10 µM. 0.85% of 310,000 active. AID 1672, 2009;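 active = fluorescence ratio B-score at or below minus 3 SD of library scores, with starting-brightness B-score within 2 SD, cut at about -4.2 in these data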;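 note: channel flux triggered by added potassium and thallium sulfate stimulus; B-score of peak minus minimum fluorescence over baseline after thallium stimulus; more negative B-score means stronger Kir2.1 block with less thallium influx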
Target sequence (P35561 whole entry, looked up): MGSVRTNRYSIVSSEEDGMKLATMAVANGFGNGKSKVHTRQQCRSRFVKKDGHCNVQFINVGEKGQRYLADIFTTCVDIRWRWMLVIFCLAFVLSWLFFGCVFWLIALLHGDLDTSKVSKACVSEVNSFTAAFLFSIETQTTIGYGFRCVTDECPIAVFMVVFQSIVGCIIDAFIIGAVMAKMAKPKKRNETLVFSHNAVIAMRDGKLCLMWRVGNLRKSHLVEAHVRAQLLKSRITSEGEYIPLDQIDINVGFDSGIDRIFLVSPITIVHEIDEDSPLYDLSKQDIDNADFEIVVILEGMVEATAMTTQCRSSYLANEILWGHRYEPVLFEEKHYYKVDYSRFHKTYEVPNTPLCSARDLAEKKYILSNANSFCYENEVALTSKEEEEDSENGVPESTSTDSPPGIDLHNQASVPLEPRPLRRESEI
KCNQ1 act: potentiators or activators of KCNQ1 channel, primary screen, cell-based, thallium flux, high-throughput; Potassium voltage-gated channel subfamily KQT member 1 (Homo sapiens), P51787; CHO-K1 KCNQ1, thallium flux FluxOR fluorescence; active compounds read high; B-score at 10 µM; 0.35% of 310,000 active; AID 2648, 2010;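 active = fluorescence ratio B-score, a plate-corrected score, at least three library SD, with initial intensity B-score within 5 SD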
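System: CHO-K1 cells stably expressing KCNQ1 / Medium: assay buffer for compound exposure, DMSO matched across wells / Reagent: thallium- and potassium-containing depolarizing buffer / Compound: one concentration, matched DMSO / Incubation: 20 min compound pretreatment at room temperature / Measured by: kinetic FluxOR fluorescence, 10 s baseline plus 110 s post-stimulus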
KCNK9 inh: KCNK9 potassium channel inhibitors, primary screen, HEK293 cells, thallium flux | FluxOR thallium flux fluorescence; active compounds read low | B-score at 10 µM | 1.2% of 310,000 active | AID 488922, 2010;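 active = ratio B-score over 3 SD below the library mean, with starting fluorescence within 5 SD of its mean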;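 note: negative B-score means less thallium flux so channel inhibition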
hERG protect: hERG rescue from dofetilide block, primary screen, cell-based, CHO-hERG, FluxOR thallium flux, dofetilide IC70; Voltage-gated inwardly rectifying potassium channel KCNH2 (Homo sapiens), Q12809; AID 1511, 2009; 0.51% of 310,000 active; activation (rescue from dofetilide block), less the hit threshold, % at 10 µM; dofetilide IC70 present;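 active = activation above the mean of controls blocked by dofetilide plus 5 SD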;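 note: thallium influx through hERG after potassium depolarization seen as dye fluorescence rise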
KCNQ1 block: inhibitors of human KCNQ1 channel, primary screen, cell-based, thallium flux, high-throughput. Potassium voltage-gated channel subfamily KQT member 1 (Homo sapiens), P51787. CHO-K1 KCNQ1, FluxOR thallium flux fluorescence; active compounds read high. B-score at 10 µM. 1.3% of 310,000 active. AID 2642, 2010;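 active = compounds whose thallium flux B-score, printed positive for inhibition, exceeds three library SD while starting fluorescence stays within three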;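 note: channel opened by potassium depolarization with thallium stimulus after 20 min compound exposure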
KCNK3 inh: human KCNK3 channel inhibitors, primary screen, CHO cells, FluxOR thallium flux, B-score; Potassium channel subfamily K member 3 (Homo sapiens), O14649; 0.84% of 340,000 active; FluxOR fluorescence; active compounds read low; B-score at 10 µM;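 active = B-score under library mean minus 4 SD, starting fluorescence ratio at most library mean plus 5 SD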;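 note: more negative B-score means stronger inhibition of thallium flux through KCNK3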
KCNQ1 inh valid: KCNQ1 potassium channel inhibitors, confirmation, cell-based, Tl flux, duplicate | shares compounds with KCNQ1 block | KCNQ1 cell line, FluxOR thallium flux fluorescence | inhibition, % at 10 µM | 93% of 1,600 active | AID 588353, 2011;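 active = primary screen active, with duplicate mean exceeding buffer control mean plus 3 SD of buffer wells, cut at about 28% in these data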;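 note: 0% = buffer control ratio and 100% = XE991 inhibitor control ratio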
CHO KCNQ1 ctr: thallium flux effects in parental CHO cells, counter-screen for KCNQ1 inhibitor project, cell-based, Tl flux; shares compounds with KCNQ1 block; parental CHO-K1, FluxOR thallium flux fluorescence ratio; active compounds read low; zero means no signal rise above baseline; fluorescence ratio (Tl flux) at 10 µM; 21% of 1,600 active;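 active = mean of duplicate thallium-flux fluorescence ratios in parental host cells more than 5 SD below the buffer control mean, cut at about 0.38 in these data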;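 note: ratio is peak minus minimum fluorescence divided by baseline fluorescence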
KCNQ1 APC inh: KCNQ1 channel inhibitors, confirmation, orthogonal assay, cell-based, automated electrophysiology | 20% of 490 active | AID 624120, 2012 | calls only at 10 µM | shares compounds with KCNQ1 block | KCNQ1-CHO cells, automated patch clamp current;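 active = KCNQ1 current drop exceeding 3 SD of negative control wells, seen in both duplicate runs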;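 note: steady state current during a 2 s step from -80 to +40 mV; negative values mean current inhibition and positive values mean potentiation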
KCNQ2 inh: KCNQ2 channel inhibition, selectivity assay for KCNQ1 inhibitor project, cell-based; shares compounds with KCNQ1 block; KCNQ2 cells, FluxOR thallium flux fluorescence; inhibition, % at 10 µM; 71% of 1,600 active; AID 651746, 2012;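 active = mean percent inhibition of the KCNQ2 thallium signal more than 5 SD above the buffer-only control wells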;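 note: KCNQ2 expressed in CHO cells; 0% = buffer control wells and 100% = XE-991 inhibitor control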
KCNQ1 KCNE1 spec: KCNQ1/KCNE1 channel inhibition, selectivity assay for KCNQ1 inhibitor project, CHO-K1 cells, thallium flux, FluxOR. shares compounds with KCNQ1 block. FluxOR thallium flux fluorescence. inhibition, % at 10 µM. 77% of 1,600 active. AID 652147, 2013;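 active = mean percent inhibition of duplicate wells above the buffer-only control mean plus 3 SD of those controls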;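 note: 0% = buffer only wells and 100% = XE-991 inhibitor control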
KCNK9 block conf: KCNK9 potassium channel inhibitors, confirmation, HEK293 cells, thallium flux, duplicate | shares compounds with KCNK9 inh | FluxOR thallium flux fluorescence | inhibition, % at 10 µM | 43% of 4,900 active | AID 492992, 2010;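 active = thallium signal inhibited by more than 5 SD of the compound-free buffer control wells, on both duplicate plates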;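 note: 0% = assay buffer control wells without compound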
Kir21 sel: mouse Kir2.1 channel inhibition, confirmation, selectivity assay for KCNK9 modulator project, cell-based, HEK293, thallium flux. shares compounds with KCNK9 inh. Kir2.1 cells, FluxOR thallium flux fluorescence. inhibition, % at 10 µM. 4% of 4,900 active. AID 492993, 2010;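 active = thallium signal drop more than 5 SD beyond the mean of the no-compound control wells, seen in both duplicate plates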;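 note: signal is fluorescence rise after thallium addition divided by baseline fluorescence; plate controls were assay buffer only for no effect and full block by chlorpromazine control for full effect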
KCNK9 uninduced: thallium flux in non-induced HEK293 cells, confirmation, counter-screen for KCNK9 inhibitor project, cell-based, second counter screen, non-induced KCNK9-HEK293; shares compounds with KCNK9 inh; FluxOR thallium flux; inhibition, % at 10 µM; 40% of 4,900 active; AID 492997, 2010;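 active = thallium signal drop beyond 5 SD of the untreated control mean, on both duplicate plates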;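 note: plate controls were buffer only IC0 wells for no effect and SID17386958 at its maximal inhibitory level for full effect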
Active calls of the source: *; i = inactive; · = not tested or not shown; + = active, no number.

SMILES	Kir21 inh	KCNQ1 act	KCNK9 inh	hERG protect	KCNQ1 block	KCNK3 inh	KCNQ1 inh valid	CHO KCNQ1 ctr	KCNQ2 inh	KCNQ1 KCNE1 spec	KCNK9 block conf	Kir21 sel	KCNK9 uninduced	others
O=C(CCN1CCc2ccccc2C1)c1ccc2c(c1)OCCO2	0.02	i	i	-24	7*	i	44*	0.38*	70%*	83%*	·	·	·
O=C(COc1ccccc1)Nc1cccc(-c2nc3ccccc3[nH]2)c1	-1.9	i	i	-15	6*	i	52*	0.47	78%*	80%*	·	·	·
CC(NS(=O)(=O)c1ccccc1)C(c1cccs1)N1CCN(c2ccccc2)CC1 (stereo unspecified)	0.09	i	i	-5	i	i	·	·	·	·	·	·	·
O=C(Nc1ccccc1N1CCOCC1)c1cccc2c(Br)cccc12	-2.5	i	i	-2	i	i	·	·	·	·	i	i	i
Cc1ccc(C)c(OCC(=O)N(Cc2nnc(-c3ccccc3Cl)o2)C2CC2)c1	-1.1	i	i	-17	i	i	·	·	·	·	i	i	i
CCCN(Cc1nnc(-c2ccccc2Cl)o1)C(=O)c1ccc(C)c(S(=O)(=O)N2CCOCC2)c1	-2.9	i	i	-6	i	i	·	·	·	·	·	·	·
COc1ccc(C(=O)Oc2cc(/C=N/NS(=O)(=O)c3ccccc3)ccc2OC)cc1	1.1	i	i	-4	i	i	·	·	·	·	·	·	·
CC(=O)c1ccc2c(c1)C1C=CCC1C(c1cc3c(cc1Br)OCO3)N2 (stereo unspecified)	-1.1	i	-8.7*	-22	8*	i	140*	0.42	99%*	145%*	50%*	i	37%*	KCNQ1 APC inh=i
CCOc1ccc(-c2c(=O)n(OCC)c3ccccc3[n+]2[O-])cc1	-0.69	i	i	-4	i	i	·	·	·	·	·	·	·
Cc1ccc2c(c1)c1c3n2CCNC3CCC1 (stereo unspecified)	-0.7	i	i	-9	i	i	·	·	·	·	·	·	·
CC(C)CN(C(=O)c1ccc(S(=O)(=O)N2CCOCC2)cc1)C1CCS(=O)(=O)C1 (stereo unspecified)	0.93	i	i	-10	i	i	·	·	·	·	·	·	·
COc1ccc(-c2[nH]c(-c3cc(OC)c4c(c3)OCO4)nc2-c2ccccc2)cc1	0.46	i	-9*	-28	9*	i	152*	0.34*	131%*	186%*	38%*	i	32%*
O=C(CN1CCN(S(=O)(=O)/C=C/c2ccccc2)CC1)NCC(F)(F)F	0.39	i	i	-3	i	i	·	·	·	·	·	·	·
CCOC(=O)c1ccccc1NC(=O)C1CCN(c2ncnc3sc(C)c(C)c23)CC1	-0.02	i	i	-11	10*	-8.9*	89*	0.41	132%*	130%*	i	i	32%*	KCNQ1 APC inh=i
CN(C)C(=N)c1n[nH]nc1SCc1ccc(Cl)c(Cl)c1	0.69	i	i	-11	i	i	·	·	·	·	·	·	·
O=C(Nc1ccc(Cl)cc1)Nc1ccccc1NS(=O)(=O)c1cccs1	-1.8	i	-10*	-6	7*	i	81*	0.56	66%*	i	32%*	i	i
C=CCSc1nnc(C)c(/C=C/Nc2ccc(Cl)cc2)n1	-1.1	i	-11*	-12	8*	i	73*	0.33*	106%*	98%*	30%*	i	56%*
C=CCN1C=C/C(=C\C=C(C#N)C#N)c2ccccc21	0.33	i	i	-8	i	i	·	·	·	·	·	·	·
S=C(Nc1ccc(Cc2ccncc2)cc1)Nc1cccc(Cl)c1	0.39	i	i	-10	8*	i	68*	0.51	86%*	37%*	i	i	i
CC(Cc1cccs1)NC(=S)Nc1ccc(Cl)cc1 (stereo unspecified)	-4.2*	i	-10*	-21	8*	i	50*	0.49	67%*	66%*	38%*	i	i
CCN(Cc1ccccc1)C(c1ccc(C)cc1)c1nnnn1C(C)(C)CC (stereo unspecified)	0.01	i	-13*	-10	8*	i	112*	0.41	112%*	86%*	58%*	i	50%*	KCNQ1 APC inh=i
CCOc1ccc(CC(=O)OCn2nnc3ccccc3c2=O)cc1	0.46	i	i	-12	i	i	·	·	·	·	·	·	·
CC(=O)n1c2c(c3ccccc31)OC(N)=C(C#N)C2c1ccc(C(C)C)cc1 (stereo unspecified)	1.4	i	-9.2*	-9	8*	i	114*	0.38	101%*	154%*	33%*	i	38%*	KCNQ1 APC inh=i
